In PubChem BioAssay:
Active and inactive are the calls of the source.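 Rule for the calls, unless noted: active = GFP response above 150% of the DMSO level; inconclusive = fewer than 70 events counted for a yeast strain; inactive = the rest.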

Experiments:
[1] = hit retest on RPL19A-GFP reporter strain – cell-based, S. cerevisiae, flow cytometry, cherry picks, mother/daughter gates, confirmation (AID 2270;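 active = GFP response below 50% of the DMSO control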); details: 3 h, at 10 µM, stronger effect = lower value, 100 = same GFP as DMSO wells
[2] = yeast TOR pathway reporter LAP4-GFP change – cell-based, cherry picks, flow cytometry, mother/daughter gates, confirmation (AID 2271;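 active = GFP response above 150% of the DMSO control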;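 note: ratio of sample to DMSO plate mean so 100% equals DMSO level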); details: S. cerevisiae LAP4-GFP strain, 3 h, at 10 µM, stronger effect = higher value, 100 means same as DMSO control
How it was run: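 Test system: GFP-fusion yeast strain. Medium: synthetic complete (SC) yeast growth medium. Timing: 3 h treatment at 30 °C with rotation. Measured by: GFP by flow cytometry. Control set: positive rapamycin (400 ng/mL), negative DMSO.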

[3] = TOR pathway reporter MEP2-GFP, retest of hits – S. cerevisiae, flow cytometry GFP, cherry picks, confirmation (AID 2272;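 active = GFP response above 150% of the DMSO control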;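 note: ratio of well signal to plate DMSO mean so 100% equals DMSO level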); details: S. cerevisiae MEP2-GFP strain, 3 h, at 10 µM, stronger effect = higher value
[4] = yeast AGP1-GFP fluorescence change, single-dose – cell-based, flow cytometry, S. cerevisiae, cherry picks, confirmation (AID 2273);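 note: median GFP channel fluorescence over the whole cell population gate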; details: S. cerevisiae AGP1-GFP strain, 3 h, at 10 µM
[5] = TOR pathway CIT2 reporter hit retest – S. cerevisiae, GFP fusion, cherry picks, mother/daughter gates, confirmation (AID 2274); details: S. cerevisiae CIT2-GFP strain, flow cytometry, 3 h, at 10 µM, stronger effect = higher value
[6] = measured here: daughter cell gate
[7] = measured here: mother cell gate
[8] = measured here: daughter cell gate response
[9] = measured here: mother cell gate response

Row | SMILES | GFP response vs DMSO [1] | GFP response vs DMSO [1, 6] [%] | GFP response vs DMSO [1, 7] [%] | GFP response relative to DMSO [2] | GFP response relative to DMSO [2, 8] [%] | GFP response relative to DMSO [2, 9] [%] | GFP response vs DMSO [3] | GFP response, % of DMSO [4] | GFP response, % of DMSO [5] | GFP response, % of DMSO [5, 6] [%] | GFP response, % of DMSO [5, 7] [%]
1 | CCOC(=O)c1sc(NC(=O)CN2C(=O)c3cccc4cccc(c34)C2=O)nc1C | 96.6% (inactive) | 98.1 | 96.9 | 87.6% (inactive) | 86.4 | 87.6 | 100% (inactive) | 98.3% (inactive) | 98.3% (inactive) | 101 | 97.3
2 | COc1cc(NC(=O)c2ccccc2[N+](=O)[O-])ccc1NC(=O)c1cc2ccccc2o1 | 101% (inactive) | 99.1 | 101 | 97% (inactive) | 97.5 | 97.3 | 103% (inactive) | 101% (inactive) | 97.3% (inactive) | 97.4 | 95.6
3 | Cc1cc(C)n2nc(C(=O)NC(c3ccccc3)c3ccccc3)nc2n1 | 98.6% (inactive) | 99.9 | 98.2 | 98.6% (inactive) | 99.7 | 99.2 | 98.8% (inactive) | 104% (inactive) | 111% (inactive) | 110 | 112
4 | O=C(Nc1ccccc1O)c1ccccc1O | 95.8% (inactive) | 96.4 | 94.2 | 96.5% (inactive) | 96 | 95.4 | 106% (inactive) | 103% (inactive) | 101% (inactive) | 103 | 100
5 | c1cnc2c(SCc3ccc(-c4nnco4)cc3)cccc2c1 | 98.2% (inactive) | 96.4 | 97.5 | 108% (inactive) | 108 | 110 | 106% (inactive) | 104% (inactive) | 94.4% (inactive) | 90.5 | 96
6 | CCOC(=O)C1=C(Cc2ccc(F)cc2)C(=O)c2ccccc2C1=O | 97.8% (inactive) | 99.6 | 95.8 | 101% (inactive) | 97.9 | 104 | 106% (inactive) | 92.5% (inactive) | 95% (inactive) | 96.4 | 92.1
7 | C=CCNC(=O)/C(=C\c1ccc(OC)cc1)NC(=O)c1ccc([N+](=O)[O-])cc1 | 97.4% (inactive) | 97.6 | 98.7 | 97.3% (inactive) | 99.7 | 96.2 | 96.6% (inactive) | 100% (inactive) | 108% (inactive) | 108 | 110
8 | COc1ccc(N=Cc2cc(Cc3ccccc3Cl)cc([N+](=O)[O-])c2O)cc1OC | 93.4% (inactive) | 93 | 86.5 | 142% (inactive) | 114 | 147 | 120% (inactive) | 96.7% (inactive) | 96.5% (inactive) | 86.7 | 96.6
9 | CCC(=O)Nc1ccc(NC(=O)c2oc3ccccc3c2C)cc1 | 101% (inactive) | 95 | 96.3 | 99.8% (inactive) | 100 | 101 | 102% (inactive) | 93.9% (inactive) | 103% (inactive) | 99.7 | 102
10 | Cc1ccccc1C(=O)Nc1cccc(C#N)c1 | 95.6% (inactive) | 96.7 | 94.2 | 97.7% (inactive) | 99 | 97.4 | 108% (inactive) | 99.8% (inactive) | 97.2% (inactive) | 99.3 | 97.1
11 | O=C(COC(=O)/C=C/c1cccs1)Nc1nc(-c2cccc(Br)c2)cs1 | 102% (inactive) | 103 | 102 | 89% (inactive) | 94.1 | 89 | 100% (inactive) | 96.7% (inactive) | 110% (inactive) | 108 | 112
12 | CCOc1cc(/C=C2\N=C(C)OC2=O)cc(Br)c1OCCc1ccccc1 | 100% (inactive) | 99.8 | 101 | 102% (inactive) | 95 | 103 | 99.5% (inactive) | 97.3% (inactive) | 92.1% (inactive) | 92.7 | 88.6
13 | O=C(O)COc1c(-c2ccc(Cl)cc2)oc2ccccc2c1=O | 97% (inactive) | 95.4 | 97.9 | 99.2% (inactive) | 99.2 | 99.3 | 102% (inactive) | 96% (inactive) | 96.9% (inactive) | 97.2 | 96.1
14 | O=[N+]([O-])c1cc(Cl)ccc1Sc1ccccn1 | 104% (inactive) | 102 | 103 | 98.2% (inactive) | 95.9 | 98.4 | 112% (inactive) | 99% (inactive) | 95.9% (inactive) | 95.6 | 93.2
15 | CCC(=O)Oc1oc(-c2ccccc2)nc1C=Nc1ccccc1OC | 102% (inactive) | 102 | 102 | 105% (inactive) | 94.4 | 108 | 95.2% (inactive) | 95.5% (inactive) | 90.3% (inactive) | 86.9 | 92.6
16 | S=c1[nH]nc(NCCCN2CCOCC2)s1 | 96% (inactive) | 97.1 | 95.1 | 101% (inactive) | 101 | 102 | 103% (inactive) | 106% (inactive) | 102% (inactive) | 100 | 103
17 | Cc1cc(Br)c2c(c1)/C(=C/C(=O)c1cccs1)C(=O)N2 | 99.6% (inactive) | 99.1 | 99.2 | 115% (inactive) | 115 | 117 | 105% (inactive) | 107% (inactive) | 98.4% (inactive) | 93.7 | 95.7
18 | COc1cccc(CC(=O)OC(C)C(=O)Nc2ncc(Cl)cc2Cl)c1 (stereo not drawn) | 101% (inactive) | 99.8 | 101 | 96.2% (inactive) | 97.2 | 97.2 | 102% (inactive) | 91.1% (inactive) | 97.8% (inactive) | 98.1 | 95.5
19 | Cc1cccc(NC(=O)c2nc(S(=O)(=O)Cc3ccccc3)ncc2Cl)c1 | 93.1% (inactive) | 92.7 | 91.4 | 136% (inactive) | 128 | 137 | 108% (inactive) | 116% (inactive) | 93.1% (inactive) | 88.7 | 90.4
20 | Cc1nc2ccccc2c(=O)n1/N=C/c1ccc([N+](=O)[O-])o1 | 104% (inactive) | 108 | 104 | 121% (inactive) | 120 | 121 | 116% (inactive) | 102% (inactive) | 121% (inactive) | 128 | 115
21 | O=C(Oc1oc(-c2ccco2)nc1C=Nc1ccccc1)c1ccco1 | 104% (inactive) | 106 | 102 | 160% (active) | 147 | 175 | 107% (inactive) | 91.2% (inactive) | 104% (inactive) | 108 | 101
22 | O=C(CNC(=O)c1ccncc1)N/N=C/c1cccc([N+](=O)[O-])c1 | 99.2% (inactive) | 98.6 | 99.4 | 97.9% (inactive) | 97.6 | 98.3 | 105% (inactive) | 94.7% (inactive) | 99.7% (inactive) | 101 | 99.7
23 | CC1CCN(S(=O)(=O)c2cccc(C(=O)Nc3nccs3)c2)CC1 | 101% (inactive) | 101 | 101 | 92.6% (inactive) | 95.6 | 93.1 | 100% (inactive) | 95.4% (inactive) | 107% (inactive) | 105 | 105
